Experiment: Toxicity liver stage against HepG2, at 10uM
Assay type: cell-based
Design: test concentration 10 uM, cell line HepG2-A16-CD81EGFP
Settings: human, HepG2-A16-CD81EGFP cells; read-out: INHIBITION
Procedure, shortened: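 Uninfected HepG2-A16-CD81EGFP cells, 3 × 10^3 per well, 1536-well, plated on prespotted compound at 10 μM final, parasite-free screening media added to match infected plates; puromycin 10 μM positive, DMSO 0.5% negative; run in parallel with 48 h PbLuc assay at 37 °C, 5% CO2; viability by CellTiter-Glo luminescence, normalized to controls.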

| SMILES | cytotoxicity at 10 µM |
| --- | --- |
| CC(CCSc1ccccc1)N1CCCN(C(N)=O)CC1 (configuration not stated) | -10.7% |
| COCCN(C)C(=O)c1ccccc1-n1cc(CN(C)C)cn1 | -29.5% |
| CC(=O)N1CCC2(CN(CC3CCCC3)C2)C1 | 2.05% |
| CO[C@H]1CN(Cc2c(C)ccc3ncccc23)CC[C@H]1N | -146% |
| NC(=O)Nc1cccc(F)c1C(=O)NC1CCCC1 | -8.64% |
| COC(=O)CN(C(=O)c1ccco1)c1cccc(F)c1 | -4.81% |
| Cc1cccc(-c2ccc(C(=O)N3CCSCC3)c(=O)[nH]2)c1 | 6.99% |
| CCN(CC)C(=O)COc1nc(C(C)C)no1 | 3.6% |
| Cc1cc(C)cc(NCCC(=O)NC2CCCCC2)c1 | 7.61% |
| Cc1cc(C(=O)N2C[C@@H]3[C@@H](C2)OCC(=O)N3CC2CC2)no1 | -10.4% |
| CC(NCc1c(C(C)C)nn(C)c1N(C)C)C(=O)NC1CCCC1 (configuration not stated) | 0.966% |
| CSCC(C)N(C)C(=O)CN1CCN(c2ccccn2)CC1 (configuration not stated) | -7.59% |
| COCc1noc(CCNC(=O)c2ccc(C3CCCO3)s2)n1 (configuration not stated) | 3.19% |
| COCCC(=O)N(Cc1ccccn1)Cc1ccccc1C | 2.14% |
| c1cn(-c2cncc(C3CCNCC3)n2)cn1 | -32.5% |
| CC(C)(C)c1cnc(CN2CCC[C@H]2CO)o1 | -14.8% |
| CCc1ccc(CN2CCCC(CO)(CCOC)C2)cc1 (configuration not stated) | -0.26% |
| Cc1nc(CN(C)C2CCN(CCn3cc(C#N)cn3)C2)no1 (configuration not stated) | -3.82% |
| CC(C)S(=O)(=O)C(C)C(=O)NCc1cccc(N2CCCCC2=O)c1 (configuration not stated) | -7.91% |
| Cn1cnnc1C1CCCN(C(=O)CCc2ccc3c(c2)OCO3)C1 (configuration not stated) | 0.415% |
| O=C1C(NCc2cccc(O)c2)CCN1Cc1ccccc1 (configuration not stated) | -0.539% |
| Cc1ccccc1CNC(=O)CNc1ccc(OC2CCOC2)cc1 (configuration not stated) | 2.77% |
| Cc1ccc(S(C)(=O)=O)cc1C(=O)N(C)Cc1ccco1 | 0.0194% |

| SMILES | cytotoxicity at 10 µM |
| --- | --- |
| Cc1sc2nc(C(F)(F)F)nc(N3CCCN(C)CC3)c2c1C | -26.8% |
| Cc1ccc(C2COCCN2C(=O)c2ccc(C)s2)o1 (configuration not stated) | -3.9% |
| CC(=O)N1CCc2nc(C3CCN(c4ncccn4)C3)ncc2C1 (configuration not stated) | -30% |
| O=C1CN(c2ccc(C(=O)N3CCc4ccccc43)cn2)CCN1 | 2.66% |
| CNc1cncc(C2CCCN(S(C)(=O)=O)C2)n1 (configuration not stated) | 3.19% |
| Cc1ncc(CNC(=O)CCOc2ccccc2)c(C2CCCN2C)n1 (configuration not stated) | -1.03% |
| CC(C)NC(=O)NCc1ccc(C(=O)NC(C)Cn2cccn2)cc1 (configuration not stated) | -1.46% |
| CCOc1ccc(S(=O)(=O)N(CCOC)Cc2ccoc2)cc1F | 8.31% |
| Cc1ccccc1OCC1CCCN(C(=O)CN(C)C2CCNCC2)C1 (configuration not stated) | -5.54% |
| Cc1sc(-c2ccco2)nc1C(=O)N(CC(N)=O)C1CCCC1 | -2.64% |
| CCN1CCCC(CN(C)c2nccc(-c3ccc(C)nc3C)n2)C1 (configuration not stated) | -13.5% |
| CS(=O)(=O)N1C[C@@H]2C[C@H](C(=O)N3CCOCC3)[C@H](C1)O2 | -2.92% |
| CC(NCc1cnn(C)c1)c1ccc(OCc2nccn2C)cc1 (configuration not stated) | -7.16% |
| Cn1ccnc1CN1CCN(CCOc2ccccc2C#N)CC1 | -14.9% |
| CC1CCCN(Cc2coc(-c3cccc(F)c3)n2)C1 (configuration not stated) | -16.7% |
| c1cnn(CC2CN(Cc3ccc(-n4ccnc4)cc3)CCO2)c1 (configuration not stated) | -3.12% |
| Cc1ccc(CN2CCOC(C)(c3cnn(C)c3)C2)cc1 (configuration not stated) | -4.16% |
| Cc1nc(C(C)NC(=O)c2cn(C/C=C/c3ccccc3)nn2)n[nH]1 (configuration not stated) | 10.7% |
| CN(Cc1ccon1)C1CCN(c2cccc(-c3cscn3)c2)CC1 | -3.96% |
| O=C(Nc1ccc(CCN2CCSCC2)cc1)NC1CC1 | -12.1% |
| COc1c(CNCC(c2cccc(F)c2)N(C)C)c(C(C)C)nn1C (configuration not stated) | -3.27% |
| CC(NC(=O)NCCCc1n[nH]c(N)c1C#N)c1ccc(F)cc1 (configuration not stated) | -13.7% |
| Cc1nccn1C1CCCN(C(=O)c2ccc(N3CCCC3)nn2)C1 (configuration not stated) | -11.2% |

| SMILES | cytotoxicity at 10 µM |
| --- | --- |
| CC(C)OCCC(=O)N(C)c1ccc(F)c(Cl)c1 | -4.62% |
| Cc1cccc(C)c1NC(=O)c1cccc(N(C)S(C)(=O)=O)c1C | 3.03% |
| CCN(Cc1ccncc1)C(=O)C(C)n1ccnc1C(C)C (configuration not stated) | 2.79% |
| O=C(c1ncncc1Cl)N1CCC2(CCCC2)CC1 | 1.06% |
| O=c1[nH][nH]c2cn(-c3ccc(Br)cc3)c(=O)n12 | -11.8% |
| Cc1cnn(CCC(=O)NS(=O)(=O)N2CCc3ccccc32)c1 | 4.72% |
| CC1COc2ccccc2N1C(=O)c1ccnc(-n2cncn2)c1 (configuration not stated) | 12.5% |
| COCCN1CCCC(CCCc2ccccn2)(C(N)=O)C1 (configuration not stated) | -16% |
| Cc1csc(CNC(=O)NCC(O)c2cccc(Cl)c2)n1 (configuration not stated) | -14.6% |
| CCCNC(=O)c1cc(-c2ccn(C(C)C)n2)n2ccccc12 | 1.92% |
| CCc1cnc(N)nc1NCCCn1nc(C)nc1C | -1.37% |
| CCC(=O)N1CCc2onc(CNS(C)(=O)=O)c2C1 | -96.5% |
| CNc1nc2c(s1)C(c1c(F)cccc1Cl)CC(=O)N2 (configuration not stated) | -14.7% |
| CCOC[C@H]1CC[C@H]2[C@H](CCN2C(=O)c2ccncc2F)O1 | -6.96% |
| CC(C)n1cc(CN2CCCN(C(=O)CC3CCCO3)CC2)cn1 (configuration not stated) | -12.4% |
| O=C(c1csc(-c2ncccn2)n1)N1CCN(C2CCCC2)CC1 | 4.87% |
| CN(C)CCN1CCOCC2(C1)CN(Cc1ccco1)CCO2 (configuration not stated) | -111% |
| COc1coc(CN2CCCC(CCc3ccccc3F)C2)cc1=O (configuration not stated) | -1.62% |
| COc1ccc(C2(c3nc(-c4cnn(C)c4)no3)CCOCC2)cc1 | 11.4% |
| CC1CCCN(CCNC(=O)c2ccn(-c3ccc(F)cc3)n2)C1 (configuration not stated) | -0.734% |
| NC(=O)c1cc(C2CCCN(C(=O)CCc3ccncc3)C2)n[nH]1 (configuration not stated) | -8.99% |
| CCC1=N[C@@]2(CC[C@@H]3CN(CC4CC4)C[C@@H]32)C(=O)N1CC | 6.56% |
| O=c1cc(CN2CCCC2)nc2n1CCCN(Cc1ccoc1)C2 | -123% |

| SMILES | cytotoxicity at 10 µM |
| --- | --- |
| COc1ccc(-c2nnsc2C(=O)N2CCOCC2)cc1 | 3.03% |
| CO[C@H]1CCN(C(=O)c2ccsc2)[C@@H]2CN(CC3CC3)C[C@H]12 | 1.64% |
| Cc1ccc(N2N=C(C(=O)NCC3CC3)S(=O)(=O)c3cccnc32)cc1 | 6.72% |
| CCOc1ccc(Br)cc1C1CCCCN1 (configuration not stated) | 7.16% |
| COc1cc(C)c(S(=O)(=O)CC(=O)N(C)C(C)C)cc1OC | 4.02% |
| O=C(CNc1cc(-c2ccccc2)nc2ccnn12)NC1CC1 | -10.5% |
| Cc1cc(CN(C)C(=O)C(c2ccccc2F)N(C)C)ccn1 (configuration not stated) | 2.78% |
| Cc1n[nH]c(CN2CCN(c3ncnc4scc(C)c34)CC2)c1Cl | 58.4% |
| CN(C)Cc1ccnc(NS(=O)(=O)CCc2ccccc2)c1 | -3.09% |
| CCOC1CCN(C(=O)CN(C)c2cnccn2)CC1 | -6.07% |
| Cc1ccccc1CN1CCN(c2ncnc3c2NC(=O)CN3)CC1 | 6.78% |
| Cc1nc[nH]c1CN1C[C@H]2CC[C@@H](C1)N(C(=O)CCn1cncn1)C2 | 1.15% |
| COC1(CNS(=O)(=O)c2ccccc2Cl)CCSC1 (configuration not stated) | -7.48% |
| Cc1ccc(C(=O)N2CCC3(CC2)CCN(CCN(C)C)C3=O)cn1 | 5.36% |
| COCCN1CCCC2(CCN(C(=O)c3cnc(O)cn3)C2)C1=O (configuration not stated) | 0.0942% |
| O=C(NCC1CC1)[C@@H]1C[C@@H]2CCN(Cc3ccoc3)C[C@@H]2O1 | -2.65% |
| COCC1Cn2nnc(-c3cnn(C)c3)c2CN1Cc1cccs1 (configuration not stated) | 6.24% |
| Cc1nccn1CCCn1c(=O)cnc2ccccc21 | 1.53% |
| O=C1N(CC2CCCCC2)CCCC1(O)CN1CCc2[nH]ncc2C1 (configuration not stated) | -5.84% |
| CNC(=O)C(C)(C)CNC(=O)Nc1ccncc1C | -12.1% |
| CNC(=O)[C@@]12CCO[C@@H]1CCN(S(=O)(=O)c1cccc(C)c1)C2 | -1.8% |
| CCN(CC)C(=O)Cn1c(C)cc2nc(SC)n(CC(C)C)c(=O)c21 | -12.8% |
| CCc1c(C(=O)Nc2ccc(F)c(C(=O)NC)c2)cnn1CC(C)C | 14.7% |

| SMILES | cytotoxicity at 10 µM |
| --- | --- |
| Cn1c(CO)nnc1SCc1c(F)cccc1Br | -41.2% |
| O=C(NCC1CCC(c2nnc(-c3cccnc3)o2)CC1)C1CC1 (configuration not stated) | 3.15% |
| CCC(CNC(=O)N1CCOCC2(CCOCC2)C1)c1ccccc1 (configuration not stated) | 5.17% |
| Cc1c(-c2c(-c3ccccc3)ncn2[C@@H](C(=O)O)[C@H](C)O)cnn1C | -7.67% |
| Cc1nn2c(-c3snnc3C)nnc2s1 | -4.19% |
| COc1ccc2cc(C3CN(C(=O)COC(C)C)CCO3)ccc2c1 (configuration not stated) | 7.29% |
| CN1CCN(S(=O)(=O)c2ccc3c(c2)CN(C(=O)C(C)(C)C)CC3)CC1 | -8.91% |
| NC(=O)C1CCN(Cc2cccc(NC(=O)c3ccsc3)c2)CC1 | 18.7% |
| Cc1csc(CCCNC(C)CC(=O)Nc2ccc(F)cc2)n1 (configuration not stated) | 1.52% |
| Cc1n[nH]c2c1C(c1ccc(Cl)cc1)SCC(=O)N2 (configuration not stated) | 19.2% |
| Fc1cccc(CN2C[C@@H]3COC[C@]3(COCc3ccncc3)C2)c1 | -61.1% |
| CN1CCCN(C[C@@H]2CN(C(=O)CCC3CCCC3)C[C@@H]2CO)CC1 | -20.6% |
| CS(=O)(=O)N1CCC(C(=O)N2CCC(Cn3cccn3)CC2)CC1 | -10.2% |
| Cc1ccc(CN2CCc3ncnc(-c4ccc(F)cc4)c3CC2)o1 | -9.49% |
| C=C(C)CN1CCOC(Cn2cncn2)C1 (configuration not stated) | -52% |
| COc1ccc2oc(C(C)NC(=O)NCC(C)(C)C(N)=O)c(C)c2c1 (configuration not stated) | -9.51% |
| c1ccc(Cc2noc(CN3CCOC(Cn4cncn4)C3)n2)cc1 (configuration not stated) | 1.28% |
| Cc1cnn(CC2CCCCN2c2ncnc3ccccc23)c1 (configuration not stated) | 8.24% |
| CNc1ncc(CN(C)Cc2cc(O)c3cc(C)cc(C)c3n2)cn1 | -13.9% |
| c1cc(-c2nccn2CCc2nc3c(s2)CCC3)ccn1 | 6.15% |

— ChEMBL document CHEMBL4513216, “Probing the Open Global Health Chemical Diversity Library for Multistage-Active Starting Points for Next-Generation Antimalarials” (ACS Infect Dis, 2020)
